# From ChEMBL document CHEMBL1955778, “Design and synthesis of novel 7-aminoquinazoline derivatives: antitumor and anticonvulsant activities” (Bioorg Med Chem Lett, 2012)
# Active and inactive are the calls of the source. The calls are words filed in the database; no cut-off is given here.
# Columns and labels:
# HT-29 = assay: Growth inhibition of human HT-29 cells at 10 uM relative to control; format: functional; conditions: read-out: GI
# How it was run: (§1)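 Each cell line in a 60-line human tumour panel exposed to one 10 μM concentration. Growth inhibition percentage computed as 100 minus the percentage activity relative to control.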
# SW-620 = assay: Growth inhibition of human SW620 cells at 10 uM relative to control; format: functional; conditions: read-out: GI
# How it was run: (§2)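 Single-dose screen across the 60-cell-line human tumor panel at 10 μM. Growth inhibition is reported as a percentage, taken as 100 minus the % growth relative to untreated control.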
# IGROV-1 = assay: Growth inhibition of human IGROV1 cells at 10 uM relative to control; format: functional; conditions: read-out: GI; how it was run: as §1
# U-251 = assay: Growth inhibition of human U251 cells at 10 uM relative to control; format: functional; conditions: read-out: GI; how it was run: as §2
# CAKI-1 = assay: Growth inhibition of human CAKI-1 cells at 10 uM relative to control; format: functional; conditions: read-out: GI; how it was run: as §1
# [1] = Growth inhibition of human 786-O cells at 10 uM relative to control; format: functional; conditions: 786-0, read-out: GI; how it was run: as §1
# COLO 205 = assay: Growth inhibition of human COLO205 cells at 10 uM relative to control; format: functional, cell-based; how it was run: as §1
# SR = assay: Growth inhibition of human SR cells at 10 uM relative to control; format: functional; conditions: read-out: GI; how it was run: as §2
# CCRF-CEM = assay: Growth inhibition of human CCRF-CEM cells at 10 uM relative to control; format: functional; conditions: read-out: GI; how it was run: as §1
# M14 = assay: Growth inhibition of human M14 cells at 10 uM relative to control; format: functional; conditions: read-out: GI; how it was run: as §1
# UACC-257 = assay: Growth inhibition of human UACC257 cells at 10 uM relative to control; format: functional; conditions: read-out: GI; how it was run: as §2
# RXF 393 = assay: Growth inhibition of human RXF393 cells at 10 uM relative to control; format: functional; conditions: read-out: GI; how it was run: as §1
# KM12 = assay: Growth inhibition of human KM12 cells at 10 uM relative to control; format: functional; conditions: read-out: GI; how it was run: as §1
# SNB-75 = assay: Growth inhibition of human SNB75 cells at 10 uM relative to control; format: functional; conditions: read-out: GI; how it was run: as §2
# SN12C = assay: Growth inhibition of human SN12C cells at 10 uM relative to control; format: functional; conditions: read-out: GI; how it was run: as §2
# NCI-H23 = assay: Growth inhibition of human NCI-H23 cells at 10 uM relative to control; format: functional; conditions: read-out: GI; how it was run: as §1
# LOX IMVI = assay: Growth inhibition of human LOXIMVI cells at 10 uM relative to control; format: functional; conditions: read-out: GI; how it was run: as §1
# NCI/ADR-RES = assay: Growth inhibition of human NCI/ADR-RES cells at 10 uM relative to control; format: functional; conditions: read-out: GI; how it was run: as §1
# HCT-116 = assay: Growth inhibition of human HCT116 cells at 10 uM relative to control; format: functional; conditions: read-out: GI; how it was run: as §1
# RPMI-8226 = assay: Growth inhibition of human RPMI8226 cells at 10 uM relative to control; format: functional; conditions: read-out: GI; how it was run: as §1
# ACHN = assay: Growth inhibition of human ACHN cells at 10 uM relative to control; format: functional; conditions: read-out: GI; how it was run: as §1
# SF-295 = assay: Growth inhibition of human SF295 cells at 10 uM relative to control; format: functional; conditions: read-out: GI; how it was run: as §1
# HL-60(TB) = assay: Growth inhibition of human HL-60(TB) cells at 10 uM relative to control; format: functional; conditions: read-out: GI
# How it was run: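 Single-dose screen at 10 μM across the 60-cell-line tumour panel. Percent growth inhibition = 100 minus percent growth activity relative to untreated control.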
# [2] = Growth inhibition of human Hs 578T cells at 10 uM relative to control; format: functional; conditions: read-out: GI; how it was run: as §1
# EKVX = assay: Growth inhibition of human EKVX cells at 10 uM relative to control; format: functional; conditions: read-out: GI; how it was run: as §1
# UO-31 = assay: Growth inhibition of human UO31 cells at 10 uM relative to control; format: functional; conditions: read-out: GI; how it was run: as §2
# SNB-19 = assay: Growth inhibition of human SNB19 cells at 10 uM relative to control; format: functional; conditions: read-out: GI; how it was run: as §2
# MOLT-4 = assay: Growth inhibition of human MOLT4 cells at 10 uM relative to control; format: functional; conditions: read-out: GI; how it was run: as §1
# OVCAR-4 = assay: Growth inhibition of human OVCAR4 cells at 10 uM relative to control; format: functional; conditions: read-out: GI; how it was run: as §1
structure (smiles),measurement,setting,value
Cc1ccccc1-n1c(C)nc2cc(NC(=O)c3ccc(Cl)cc3)ccc2c1=O,inhibition of growth at 10 µM,HT-29,38.1%
same,inhibition of growth at 10 µM,SW-620,14%
same,inhibition of growth at 10 µM,IGROV-1,21.4%
same,inhibition of growth at 10 µM,U-251,32.4%
same,inhibition of growth at 10 µM,CAKI-1,41.2%
same,inhibition of growth at 10 µM,[1],32.4%
same,growth inhibition (GI),COLO 205,inactive
same,inhibition of growth at 10 µM,SR,26.3%
same,inhibition of growth at 10 µM,CCRF-CEM,47.3%
same,inhibition of growth at 10 µM,M14,32.3%
same,inhibition of growth at 10 µM,UACC-257,40.3%
same,inhibition of growth at 10 µM,RXF 393,23.2%
same,inhibition of growth at 10 µM,KM12,24.4%
same,inhibition of growth at 10 µM,SNB-75,21.2%
same,inhibition of growth at 10 µM,SN12C,32.4%
same,inhibition of growth at 10 µM,NCI-H23,35.7%
same,inhibition of growth at 10 µM,LOX IMVI,31.6%
same,inhibition of growth at 10 µM,NCI/ADR-RES,17.6%
same,inhibition of growth at 10 µM,HCT-116,25.2%
same,inhibition of growth at 10 µM,RPMI-8226,55.4%
same,inhibition of growth at 10 µM,ACHN,52%
same,inhibition of growth at 10 µM,SF-295,40.3%
same,inhibition of growth at 10 µM,HL-60(TB),35.5%
same,inhibition of growth at 10 µM,[2],17.9%
same,inhibition of growth at 10 µM,EKVX,48.5%
same,inhibition of growth at 10 µM,UO-31,22.2%
same,inhibition of growth at 10 µM,SNB-19,24.2%
same,inhibition of growth at 10 µM,MOLT-4,29.3%
same,inhibition of growth at 10 µM,OVCAR-4,69.9%
